# Measurements gathered from unrelated publications.
# Compare with care: the assays were run in different laboratories.
# BACE1: Beta-secretase 1 (BACE1, Homo sapiens, UniProt P56817)
# HTR1E: 5-hydroxytryptamine receptor 1E (HTR1E, Homo sapiens, UniProt P28566)
Compound,target,effect on,mode,method,quantity,value
C=CC(=O)N[C@H]1C=C(C)c2c(-c3cnc4ccccc4c3)c3c(N)ncnc3n2C1,"Epidermal growth factor receptor (EGFR, Homo sapiens, UniProt P00533, L858R/T790M)",enzyme activity,inhibitor,,IC50,0.0011 µM
Cn1cc(-c2cc(C(=O)NN=Cc3cccc([N+](=O)[O-])c3)no2)c2ccccc21,BACE1,enzyme activity,inhibitor,FRET,IC50,> 100 µM
CC(N)Cc1c[nH]c2ccc(OCc3cccs3)cc12 (stereo not drawn),HTR1E,G protein activation,agonist,BRET,EC50,3.99 µM
CC[C@H](C)[C@H](NC(=O)[C@H](CO)NC(=O)CNC(=O)[C@@H](NC(=O)[C@@H](NC(=O)[C@@H](NC(=O)CN)[C@@H](C)O)C(C)C)[C@@H](C)O)C(=O)N[C@@H](CC(C)C)C(=O)N[C@H](C(=O)N1CCC[C@H]1C(=O)N[C@H](C(=O)N[C@@H](CC(=O)O)C(=O)N[C@@H](Cc1ccc(O)cc1)C(=O)NCC(=O)N[C@H]1CSSC[C@@H](C(=O)N[C@@H](CO)C(=O)N[C@H](C(=O)N[C@@H](C)C(=O)N[C@@H](CCSC)C(=O)N[C@@H](Cc2ccc(O)cc2)C(=O)NCC(=O)NCC(=O)N[C@H](C(=O)N[C@H](C(=O)N[C@@H](CC(=O)O)C(=O)N2CCC[C@H]2C(=O)N[C@H](C(=O)N[C@@H](CCCNC(=N)N)C(=O)N[C@@H](Cc2ccccc2)C(=O)N2CCC[C@H]2C(=O)N[C@@H](CC(N)=O)C(=O)N[C@@H](C)C(=O)N[C@@H](Cc2c[nH]c3ccccc23)C(=O)N[C@@H](CCCNC(=N)N)C(=O)N[C@@H](CCC(=O)O)C(=O)N[C@@H](CC(C)C)C(=O)O)[C@@H](C)CC)[C@@H](C)CC)C(C)C)C(C)C)NC(=O)[C@H](CC(C)C)NC(=O)[C@H](Cc2ccccc2)NC(=O)[C@@H]2CCCN2C(=O)[C@H](CC(N)=O)NC(=O)[C@H](Cc2ccccc2)NC1=O)[C@@H](C)CC)[C@@H](C)O,"Neutrophil elastase (ELANE, Homo sapiens, UniProt P08246)",enzyme activity,inhibitor,,IC50,> 100 µM
CNC(=O)c1ccc(-c2cnn3ccc(C(=O)N(C)c4ccc(Cl)c(C(=O)O)c4)cc23)cc1,"Non-receptor tyrosine-protein kinase TYK2 (TYK2, Homo sapiens, UniProt P29597)",enzyme activity,inhibitor,,IC50,> 30 µM
CCN(CC)C(=O)N[C@H]1C[C@@H]2c3cccc4[nH]cc(c34)C[C@H]2N(C)C1,HTR1E,G protein activation,agonist,BRET,EC50,1.81 µM
O=C(O)C(F)(F)C(F)(F)C(F)(F)C(F)(F)C(F)(F)C(F)(F)C(F)(F)F,"Aldo-keto reductase family 1 member C4 (AKR1C4, Homo sapiens, UniProt P17516)",enzyme activity,inhibitor,,IC50,≥ 50 µM
COC(=O)c1cc(N(C)C(=O)c2ccn3ncc(-c4ccc(C(=O)O)cc4)c3c2)ccc1Cl,"Epidermal growth factor receptor (EGFR, Homo sapiens, UniProt P00533)",enzyme activity,inhibitor,,IC50,> 30 µM
c1ccc(-c2nnc(CN3CCN(c4ccccc4)CC3)o2)cc1,BACE1,enzyme activity,inhibitor,FRET,IC50,4.79 µM
CNC(=O)c1ccc(-c2cnn3ccc(C(=O)N(C)c4ccc(Cl)c(C(=O)OC)c4)cc23)cc1,"Wee1-like protein kinase (WEE1, Homo sapiens, UniProt P30291)",enzyme activity,inhibitor,,IC50,> 30 µM
COc1cccc(C=NNC(=O)c2cc(-c3cn(C)c4ccccc34)on2)c1OC,BACE1,enzyme activity,inhibitor,FRET,IC50,8.28 µM
Cc1c2oc3c(C)ccc(C(=O)N[C@@H]4C(=O)N[C@H](C(C)C)C(=O)N5CCC[C@H]5C(=O)N(C)CC(=O)N(C)[C@@H](C(C)C)C(=O)O[C@@H]4C)c3nc-2c(C(=O)N[C@@H]2C(=O)N[C@H](C(C)C)C(=O)N3CCC[C@H]3C(=O)N(C)CC(=O)N(C)[C@@H](C(C)C)C(=O)O[C@@H]2C)c(N)c1=O,"Palmitoyl-protein thioesterase 1 (Homo sapiens, UniProt P50897)",binding,,MST,Kd,0.235 µM
